Assay results published in ChEMBL document CHEMBL2203019, “Cytotoxic cyclic depsipeptides from the Australian marine sponge Neamphius huxleyi” (J Nat Prod, 2012).
Where a name gives a salt, the structure may show the parent alone. Calls of active or inactive are those of the source. The calls are words filed in the database; no cut-off is given here.

Tests used:
[1] = system: A549; experiment: Cytotoxicity against human A549 cells assessed as cell proliferation at 100 nM after 48 hrs by confocal microscopic analysis
[2] = system: A549; experiment: Cytotoxicity against human A549 cells assessed as cell index at 100 nM after 72 hrs by alamar blue assay; type: functional, cell-based; conditions: in the assay text read “xCelligence impedance assay” for “alamar blue assay”
How it was run: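 Real-time impedance (cell index) was recorded on an xCelligence system. A549 cells were seeded at 4000/well, settled 30 min at room temperature, then recorded at 37 °C, 5% CO2. Next day, half the medium was swapped for medium holding 2× compound. Vehicle was 1% DMSO. Runs were in triplicate, in two independent experiments. Readings were taken every minute for 2 h, then hourly to 72 h.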

[3] = system: HeLa; experiment: Cytotoxicity against human HeLa cells after 72 hrs by alamar blue assay; type: functional, cell-based
How it was run: (§1)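 Cells were grown in RPMI with 10% FBS and penicillin/streptomycin (37 °C, 5% CO2). Plates held 1000 cells/well and were left overnight to adhere. Compounds were given for 72 h over 10 concentrations from 100 μM to 3 nM final, with 1% DMSO. Viability was read with Alamar blue at 10% final for 24 h (fluorescence ex 535/em 590 nm). Each concentration was run in triplicate. IC50 was fitted by nonlinear regression, as mean ± SD of two experiments. Vincristine served as positive control.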

[4] = Cytotoxicity against human HEK cells after 72 hrs by alamar blue assay; type: cell-based; conditions: HEK293, 72 h
How it was run: (§2)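 Cells were kept in DMEM with 10% FBS and penicillin/streptomycin at 37 °C and 5% CO2. 1000 cells/well adhered overnight, then were exposed for 72 h to a 10-point series from 100 μM to 3 nM final (1% DMSO). Alamar blue was added to 10% final for 24 h, and fluorescence was read at ex 535/em 590 nm. Triplicates were run. IC50 came from nonlinear regression, as mean ± SD of two independent experiments. Vincristine was the positive control.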

[5] = system: PC-3; experiment: Cytotoxicity against human PC3 cells after 72 hrs by alamar blue assay; type: functional, cell-based; conditions: PC-3, 72 h
How it was run: as §1

[6] = system: A549; experiment: Cytotoxicity against human A549 cells after 72 hrs by alamar blue assay; type: functional, cell-based; conditions: A549, 72 h
How it was run: as §2

[7] = system: NFF; experiment: Cytotoxicity against human NFF cells after 72 hrs by alamar blue assay; type: cell-based
How it was run: as §2

[8] = system: LNCaP; experiment: Cytotoxicity against human LNCAP cells after 72 hrs by alamar blue assay; type: functional, cell-based
How it was run: as §1

Row | Compound | Activity [1] | Activity [2] | IC50 [3] | IC50 [4] | IC50 [5] | IC50 [6] | IC50 [7] | IC50 [8]
1 | CCC(C)C[C@@H](C)[C@@H](O)[C@@H](C)C(=O)N[C@@H](CC(N)=O)C(=O)N[C@@H](CCCNC(=N)N)[C@@H](O)[C@@H](O)C(=O)NC(C(=O)N[C@H]1C(=O)N[C@H]([C@H](C)O)C(=O)N[C@H](CCCNC(=N)N)C(=O)N[C@@H](CC(C)C)C(=O)N(C)[C@@H](CCC(N)=O)C(=O)N[C@H]([C@H](OC)c2ccc(O)cc2)C(=O)N2CCCC[C@H]2C(=O)O[C@@H]1C)C(C)C(C)C(N)=O (relative stereo) | inactive | inactive | 210 nM | 88 nM | 130 nM | 91 nM | 150 nM | 110 nM
2 | CO[C@H](c1ccc(O)cc1)[C@H]1NC(=O)[C@H](CCC(N)=O)N(C)C(=O)[C@H](CC(C)C)NC(=O)[C@@H](CCCNC(=N)N)NC(=O)[C@@H]([C@H](C)O)NC(=O)[C@H](NC(=O)C(NC(=O)[C@H](O)[C@H](O)[C@H](CCCNC(=N)N)NC(=O)[C@H](CC(N)=O)NC(=O)[C@H](C)[C@H](O)[C@H](C)CC(C)C)C(C)C(C)C(N)=O)[C@@H](C)OC(=O)[C@@H]2CCCCN2C1=O (relative stereo) |  |  | 110 nM | 200 nM | 170 nM | 130 nM | 370 nM | 230 nM
3 | CC[C@]1(O)C[C@H]2CN(CCc3c([nH]c4ccccc34)[C@@](C(=O)OC)(c3cc4c(cc3OC)N(C=O)[C@H]3[C@@](O)(C(=O)OC)[C@H](OC(C)=O)[C@]5(CC)C=CCN6CC[C@]43[C@@H]65)C2)C1 [VINCRISTINE SULFATE] |  |  | 36 nM | 31 nM | 15 nM | 20 nM | 17 nM | 6.1 nM
4 | CO[C@H](c1ccc(O)cc1)[C@H]1NC(=O)[C@H](CCC(=O)O)N(C)C(=O)[C@H](CC(C)C)NC(=O)[C@@H](CCCNC(=N)N)NC(=O)[C@@H]([C@H](C)O)NC(=O)[C@H](NC(=O)C(NC(=O)[C@H](O)[C@H](O)[C@H](CCCNC(=N)N)NC(=O)[C@H](CC(N)=O)NC(=O)[C@H](C)[C@H](O)[C@H](C)CC(C)C)C(C)C(C)C(N)=O)[C@@H](C)OC(=O)[C@@H]2CCCCN2C1=O (relative stereo) |  |  | 170 nM | 160 nM | 110 nM | 131 nM | 260 nM | 190 nM
